Experimental data taken from PMC6263940 (Nature chemical biology, 2018).

Legend:
ABHD12 [1] = target: T1, ABHD12 (Homo sapiens, UniProt Q8N2K0); test: ABPP-SILAC; assay type: cell-based; conditions: 1 μM, 4 h, THP-1 cells
T1 sequence (Q8N2K0 1-398): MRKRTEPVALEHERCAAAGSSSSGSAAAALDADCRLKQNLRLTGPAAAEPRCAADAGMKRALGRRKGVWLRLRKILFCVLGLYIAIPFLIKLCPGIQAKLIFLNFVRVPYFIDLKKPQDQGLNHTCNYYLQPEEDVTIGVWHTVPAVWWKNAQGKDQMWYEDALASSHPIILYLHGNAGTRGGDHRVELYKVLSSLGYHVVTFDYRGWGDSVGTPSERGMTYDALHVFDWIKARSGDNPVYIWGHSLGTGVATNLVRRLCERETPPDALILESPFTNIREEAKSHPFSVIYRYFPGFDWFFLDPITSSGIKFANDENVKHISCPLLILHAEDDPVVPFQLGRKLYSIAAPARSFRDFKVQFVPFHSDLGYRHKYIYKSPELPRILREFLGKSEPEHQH
How it was run: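 Heavy- or light-labelled THP-1 cells (30 million) differentiated with PMA (150 ng/mL final) for 24 h, washed, then kept a further 24 h in fresh SILAC medium. Light cells treated with test compound and heavy cells with DMSO, 4 h at 37 °C. Sonicated whole-cell proteomes (2 mg/mL) labelled separately with FP-biotin 1 μM, 30 min, room temperature, then combined for quantitative MS.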

PLA2G6 = target: T2, PLA2G6 (Mus musculus, UniProt P97819); test: Quantitative MS-ABPP of brain membrane proteome from treated mice: PLA2G6; assay type: in vivo; conditions: 30 mg/kg, i.p., 4 h
T2 sequence (P97819 1-807): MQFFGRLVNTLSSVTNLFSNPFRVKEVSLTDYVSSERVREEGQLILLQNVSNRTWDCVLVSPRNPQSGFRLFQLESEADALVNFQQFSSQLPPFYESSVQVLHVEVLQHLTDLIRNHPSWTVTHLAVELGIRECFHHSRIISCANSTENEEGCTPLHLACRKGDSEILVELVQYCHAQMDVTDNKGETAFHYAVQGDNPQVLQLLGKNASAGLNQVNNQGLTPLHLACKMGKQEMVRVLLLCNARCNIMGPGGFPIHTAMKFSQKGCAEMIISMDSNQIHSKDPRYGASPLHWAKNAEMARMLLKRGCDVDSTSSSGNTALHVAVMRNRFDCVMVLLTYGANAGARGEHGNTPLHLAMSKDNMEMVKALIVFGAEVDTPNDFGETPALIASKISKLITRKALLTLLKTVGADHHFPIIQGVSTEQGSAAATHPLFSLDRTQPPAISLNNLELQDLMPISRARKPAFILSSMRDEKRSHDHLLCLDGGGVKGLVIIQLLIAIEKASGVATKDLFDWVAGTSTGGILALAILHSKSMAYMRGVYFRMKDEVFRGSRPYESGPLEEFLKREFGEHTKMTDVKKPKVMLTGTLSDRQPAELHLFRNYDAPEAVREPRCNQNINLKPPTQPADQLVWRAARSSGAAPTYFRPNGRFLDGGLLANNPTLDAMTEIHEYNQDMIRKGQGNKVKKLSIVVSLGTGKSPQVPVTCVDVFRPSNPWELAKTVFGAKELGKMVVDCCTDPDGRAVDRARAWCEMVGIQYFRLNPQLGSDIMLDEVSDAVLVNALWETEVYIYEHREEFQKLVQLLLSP
How it was run: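 Mice dosed i.p. with test compound (30 mg/kg) or vehicle and killed after 4 h (isoflurane, then cervical dislocation). Brain membrane serine hydrolase activities quantified by MS-based ABPP. Each protein's value is the mean of median peptide ratios (treated vs vehicle) ± SEM, from n = 4 or 3 independent samples per compound.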

[2] = target: T3, serine hydrolases in THP-1 cells (Homo sapiens, UniProt P08910); test: ABPP-SILAC; assay type: cell-based
T3 sequence (P08910 1-425): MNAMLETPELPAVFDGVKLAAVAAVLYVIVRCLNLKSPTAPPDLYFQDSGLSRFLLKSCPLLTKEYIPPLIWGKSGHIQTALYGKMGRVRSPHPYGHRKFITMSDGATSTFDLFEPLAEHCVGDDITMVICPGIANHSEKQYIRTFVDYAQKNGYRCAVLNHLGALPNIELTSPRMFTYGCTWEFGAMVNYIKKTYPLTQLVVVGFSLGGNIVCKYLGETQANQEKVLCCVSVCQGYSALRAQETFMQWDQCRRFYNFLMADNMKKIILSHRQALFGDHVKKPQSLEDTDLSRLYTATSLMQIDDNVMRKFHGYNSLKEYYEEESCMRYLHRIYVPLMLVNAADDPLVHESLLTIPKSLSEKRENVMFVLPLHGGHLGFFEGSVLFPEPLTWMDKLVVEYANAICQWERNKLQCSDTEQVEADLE

[3] = test system: serine hydrolases in THP-1 cells; test: ABPP-SILAC; assay type: cell-based, human; conditions: 1 μM, 4 h, THP-1 cells
ABHD12 [4] = target: T4, ABHD12 (Mus musculus, UniProt Q99LR1); test: Lyso-PS hydrolysis assay with membrane lysates of ABHD12-transfected cells; assay type: biochemical
T4 sequence (Q99LR1 1-398): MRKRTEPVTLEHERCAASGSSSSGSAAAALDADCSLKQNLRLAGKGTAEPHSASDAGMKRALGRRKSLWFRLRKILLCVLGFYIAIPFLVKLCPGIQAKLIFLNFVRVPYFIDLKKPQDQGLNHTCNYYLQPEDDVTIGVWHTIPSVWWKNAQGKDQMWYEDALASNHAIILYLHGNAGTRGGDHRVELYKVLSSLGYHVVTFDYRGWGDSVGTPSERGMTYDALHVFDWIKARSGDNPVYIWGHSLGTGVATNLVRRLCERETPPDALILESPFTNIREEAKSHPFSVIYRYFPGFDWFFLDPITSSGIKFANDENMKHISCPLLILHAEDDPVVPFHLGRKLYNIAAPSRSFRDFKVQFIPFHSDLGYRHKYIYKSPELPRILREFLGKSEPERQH
How it was run: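 Membrane lysate of ABHD12-transfected cells in DPBS incubated with 17:1 lyso-PS (100 μM final) for 20 min at 37 °C. Quenched in 2:1 CHCl₃/MeOH with 15:0 FFA internal standard. Activity is the LC-MS 17:1 FFA/15:0 FFA peak-area ratio minus mock-transfected membrane activity. IC50 fitted as log(inhibitor) vs normalized response.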

ABHD12 [5] = target: T4, ABHD12; test: ABHD12-dependent lyso-PS lipase activity of mouse brain membrane proteome; assay type: biochemical

**Q.** How did the ABHD12 activity blocked (ABHD12 [1]) turn out when `FC(F)(F)Oc1ccc(Oc2ccnc(N3CCC(NC(=S)Nc4cccnc4)CC3)c2Cl)c(Cl)c1` [DO264, N-3-pyridyl-N’-(1-[3-chloro-4-{2-chloro-4-(trifluoromethoxy)phenoxy}pyridine-2-yl]piperidin-4-yl)thiourea] was run?
**A.** > 95%

**Q.** And the “reduction in PLA2G6 activity in treated mice” value (PLA2G6)?
**A.** 40-50%

**Q.** And the “inhibition of human ABHD2 in situ” value [2]?
**A.** did not inhibit

**Q.** What about the “effect on activity of other serine hydrolases” value [3] of the same compound?
**A.** without affecting the activity of other serine hydrolases

**Q.** And the “time dependence of ABHD12 inhibition” value (ABHD12 [4]; 30-45 min or no preincubation, ABHD12-transfected HEK293T lysate 0.2 mg/mL)?
**A.** did not show time-dependent inhibition

**Q.** What about the “ABHD12 activity after dilution of inhibitor-treated lysates” value (ABHD12 [4]; ABHD12-transfected HEK293T lysates, preincubated 20 min, diluted five-fold) of the same compound?
**A.** recovery of ABHD12 activity

**Q.** And the IC50 (ABHD12 [5])?
**A.** 2.8 nM
